ChEMBL document CHEMBL1146021, “Calcium channel antagonists discovered by a multidisciplinary approach” (J Med Chem, 2006)
One block for each molecule: values may come before it. The source made the active and inactive calls.

Experiments:
[1] = species: Cavia porcellus; assay: Vasorelaxant activity assessed as inhibition of calcium-induced contraction of potassium ion-depolarized guinea pig aortic strips at 100 uM; type: functional, Aorta; parameters: scale not given: the % may be the effect or the level left
Procedure, shortened: (§1)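 Helicoidal guinea-pig aortic strips in aerated PSS at 35 °C, contracted with 80 mM KCl (K+ substituted for Na+). At plateau (about 45 min), compounds added cumulatively at 0.1-500 μM in DMSO vehicle. Relaxation measured isometrically. IC50 by Probit analysis, n = 6-8.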

[2] = species: Cavia porcellus; assay: Negative inotropic activity in guinea pig left atrium at 50 uM; type: functional, Cardiac atrium
Procedure, shortened: (§2)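 Guinea-pig left atria driven at 1 Hz (0.6-0.8 ms pulses, about 50% threshold voltage) in PSS, 35 °C, pH 7.4, 95% O2/5% CO2. Isometric tension recorded. Cumulative concentrations 0.01-100 μM in DMSO (≤0.3%), each to steady state. Percent decrease in developed tension, n = 4-6. EC50 by Probit analysis.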

[3] = species: Cavia porcellus; assay: Negative inotropic activity in guinea pig left atrium; type: functional; details: Cardiac atrium; procedure, shortened: as §2
[4] = species: Cavia porcellus; assay: Negative chronotropic activity in guinea pig right atrium at 5 uM; type: functional, Cardiac atrium
Procedure, shortened: (§3)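 Spontaneously beating guinea-pig right atria in PSS, 35 °C, pH 7.4, 95% O2/5% CO2. Cumulative concentrations 0.01-100 μM in DMSO (≤0.3% in bath), each to steady state. Rate decrease taken as percent of control (pretreatment 170-195 beats/min), n = 6-8. EC30 by Probit analysis.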

[5] = species: Cavia porcellus; assay: Negative inotropic activity in guinea pig left ventricular papillary muscle; type: functional; details: Muscle tissue
[6] = species: Cavia porcellus; assay: Cardiac activity in guinea pig heart measured as decrease in heart rate at 1 uM by ECG relative to control; type: functional; parameters: scale not given: the % may be the effect or the level left
Procedure, shortened: (§4)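 Langendorff-perfused isolated hearts from female guinea-pigs (300-400 g). Compounds given cumulatively at 0.001-1 μM, each step held to steady state (about 30 min). Read-outs: surface ECG (PR interval, heart rate), intraventricular balloon +(dP/dt)max and coronary perfusion pressure. Results given as percent change from basal at 1 μM, mean ± SEM.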

[7] = species: Cavia porcellus; assay: Cardiac activity in guinea pig heart measured as decrease in left ventricular pressure at 1 uM relative to control; type: functional; parameters: scale not given: the % may be the effect or the level left; procedure, shortened: as §4
[8] = species: Cavia porcellus; assay: Antagonist activity against calcium channel assessed as inhibition of calcium-induced contraction of potassium ion-depolarized guinea pig ileum longitudinal smooth muscle; type: functional
Procedure, shortened: (§5)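 Guinea-pig ileum longitudinal smooth muscle segments (2 cm) held at 300-400 mg resting tension, 37 °C, in oxygenated (100% O2) Hepes-buffered PSS at pH 7.4. Isometric contraction recorded. Inhibition expressed as percentage of control. Probit log concentration–response analysis, n = 6-8.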

[9] = species: Cavia porcellus; assay: Antagonist activity against calcium channel assessed as inhibition of carbachol-induced tonic contraction of guinea pig ileum longitudinal smooth muscle; type: functional
Procedure, shortened: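 Guinea-pig ileum longitudinal smooth muscle segments (2 cm), 300-400 mg resting tension, 37 °C, oxygenated Hepes-buffered PSS at pH 7.4, equilibrated 1 h. Two control carbachol curves run 30 min apart. Test agent (10 μM) added 30 min before the carbachol curve. Isometric inhibition expressed as percent of control.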

[10] = species: Cavia porcellus; assay: Cardiac activity in guinea pig heart measured as prolongation of atrioventricular conduction time at 1 uM relative to control; type: functional; procedure, shortened: as §4
[11] = species: Cavia porcellus; assay: Cardiac activity in guinea pig heart measured as decrease in coronary perfusion pressure at 1 uM relative to control; type: functional; parameters: scale not given: the % may be the effect or the level left; procedure, shortened: as §4
[12] = species: Cavia porcellus; assay: Negative chronotropic activity in guinea pig right atrium at 50 uM; type: functional, Cardiac atrium; procedure, shortened: as §3
[13] = species: Cavia porcellus; assay: Antagonist activity against calcium channel assessed as inhibition of calcium-induced contraction of potassium ion-depolarized guinea pig ileum longitudinal smooth muscle at 50 uM; type: functional; parameters: scale not given: the % may be the effect or the level left; procedure, shortened: as §5
[14] = biological target: Voltage-dependent L-type calcium channel subunit alpha-1C (Rattus norvegicus, UniProt P22002); assay: Inhibition of [3H]diltiazem binding to Sprague-Dawley rat cardiomyocytes
Voltage-dependent L-type calcium channel subunit alpha-1C, sequence (P22002 whole entry, the tested form may be a part): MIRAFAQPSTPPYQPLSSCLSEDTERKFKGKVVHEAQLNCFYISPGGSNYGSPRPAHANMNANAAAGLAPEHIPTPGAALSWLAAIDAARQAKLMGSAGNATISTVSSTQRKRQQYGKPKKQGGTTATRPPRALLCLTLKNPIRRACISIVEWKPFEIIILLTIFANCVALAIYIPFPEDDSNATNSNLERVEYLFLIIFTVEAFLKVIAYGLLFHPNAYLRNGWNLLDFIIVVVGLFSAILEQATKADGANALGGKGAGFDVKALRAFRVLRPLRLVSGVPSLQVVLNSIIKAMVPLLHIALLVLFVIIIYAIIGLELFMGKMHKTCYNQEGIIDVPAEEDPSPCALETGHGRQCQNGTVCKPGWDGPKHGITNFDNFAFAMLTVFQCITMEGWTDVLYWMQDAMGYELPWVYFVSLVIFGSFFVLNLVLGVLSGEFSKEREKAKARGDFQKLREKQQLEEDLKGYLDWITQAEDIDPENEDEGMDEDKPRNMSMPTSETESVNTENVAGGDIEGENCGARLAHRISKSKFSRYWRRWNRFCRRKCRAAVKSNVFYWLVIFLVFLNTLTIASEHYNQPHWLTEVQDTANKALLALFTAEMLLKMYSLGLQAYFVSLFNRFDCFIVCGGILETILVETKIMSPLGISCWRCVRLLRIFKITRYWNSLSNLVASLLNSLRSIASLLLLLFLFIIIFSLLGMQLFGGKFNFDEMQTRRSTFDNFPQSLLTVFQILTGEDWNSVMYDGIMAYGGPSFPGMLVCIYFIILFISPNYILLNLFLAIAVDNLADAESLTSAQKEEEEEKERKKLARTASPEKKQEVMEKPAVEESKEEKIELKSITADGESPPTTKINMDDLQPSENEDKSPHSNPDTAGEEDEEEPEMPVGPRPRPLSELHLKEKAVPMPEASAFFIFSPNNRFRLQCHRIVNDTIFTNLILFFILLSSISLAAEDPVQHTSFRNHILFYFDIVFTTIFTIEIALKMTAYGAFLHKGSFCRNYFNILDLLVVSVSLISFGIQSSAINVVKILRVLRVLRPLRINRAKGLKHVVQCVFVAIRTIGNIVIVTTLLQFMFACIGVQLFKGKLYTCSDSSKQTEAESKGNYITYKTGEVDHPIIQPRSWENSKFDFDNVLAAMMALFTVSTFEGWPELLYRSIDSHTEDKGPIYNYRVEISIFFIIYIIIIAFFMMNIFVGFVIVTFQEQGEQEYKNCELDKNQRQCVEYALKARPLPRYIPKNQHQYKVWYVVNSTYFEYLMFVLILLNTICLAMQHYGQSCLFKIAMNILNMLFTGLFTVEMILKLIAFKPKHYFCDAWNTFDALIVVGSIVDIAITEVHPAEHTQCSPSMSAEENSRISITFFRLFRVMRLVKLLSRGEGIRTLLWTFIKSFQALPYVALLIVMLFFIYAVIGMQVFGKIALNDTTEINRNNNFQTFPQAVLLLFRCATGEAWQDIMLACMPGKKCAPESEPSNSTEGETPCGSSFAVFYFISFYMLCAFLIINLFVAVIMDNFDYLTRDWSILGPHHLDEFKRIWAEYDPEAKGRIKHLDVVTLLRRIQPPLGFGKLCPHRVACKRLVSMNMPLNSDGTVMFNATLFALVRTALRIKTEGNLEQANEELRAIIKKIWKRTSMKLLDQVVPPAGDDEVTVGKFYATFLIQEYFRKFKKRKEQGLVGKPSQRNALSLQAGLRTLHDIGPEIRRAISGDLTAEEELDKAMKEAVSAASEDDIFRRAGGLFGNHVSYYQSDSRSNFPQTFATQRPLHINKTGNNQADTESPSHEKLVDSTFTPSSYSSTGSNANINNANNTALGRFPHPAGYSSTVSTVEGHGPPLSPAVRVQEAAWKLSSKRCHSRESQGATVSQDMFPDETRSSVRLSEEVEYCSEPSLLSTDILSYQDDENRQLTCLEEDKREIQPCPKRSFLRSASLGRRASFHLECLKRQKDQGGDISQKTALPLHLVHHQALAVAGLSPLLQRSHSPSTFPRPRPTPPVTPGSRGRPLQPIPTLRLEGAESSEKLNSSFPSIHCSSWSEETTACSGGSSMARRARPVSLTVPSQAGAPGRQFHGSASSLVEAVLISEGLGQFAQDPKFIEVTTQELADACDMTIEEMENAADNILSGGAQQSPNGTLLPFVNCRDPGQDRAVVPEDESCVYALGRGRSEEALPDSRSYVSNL
Procedure, shortened: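 Cardiomyocytes from male Sprague-Dawley rats, isolated by Langendorff perfusion and stored frozen (200 μg per tube). Incubated with 5 nM [3H]diltiazem and test ligand (0.1 nM-100 μM) in 50 mM Tris pH 7.4, 25 °C, 90 min. Bound ligand separated by filtration. Nonspecific binding with 100 μM diltiazem. Triplicates. pIC50 from sigmoidal fit; Ki by Cheng-Prusoff.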

[15] = species: Cavia porcellus; assay: Negative inotropic activity in guinea pig left ventricular papillary muscle at 50 uM; type: functional, Muscle tissue
[16] = species: Cavia porcellus; assay: Negative chronotropic activity in guinea pig right atrium; type: functional; details: Cardiac atrium; procedure, shortened: as §3
[17] = species: Cavia porcellus; assay: Negative chronotropic activity in guinea pig right atrium at 100 uM; type: functional, Cardiac atrium; details: in the assay text read “50 uM” for “100 uM”; procedure, shortened: as §3
[18] = species: Cavia porcellus; assay: Negative inotropic activity in guinea pig left atrium at 500 uM; type: functional, Cardiac atrium
[19] = species: Cavia porcellus; assay: Antagonist activity against calcium channel assessed as inhibition of calcium-induced contraction of potassium ion-depolarized guinea pig ileum longitudinal smooth muscle at 500 uM; type: functional; parameters: scale not given: the % may be the effect or the level left; procedure, shortened: as §5
[20] = species: Cavia porcellus; assay: Vasorelaxant activity assessed as inhibition of calcium-induced contraction of potassium ion-depolarized guinea pig aortic strips at 50 uM; type: functional, Aorta; parameters: scale not given: the % may be the effect or the level left; procedure, shortened: as §1
[21] = species: Cavia porcellus; assay: Negative inotropic activity in guinea pig left ventricular papillary muscle at 10 uM; type: functional, Muscle tissue
[22] = species: Cavia porcellus; assay: Antagonist activity against calcium channel assessed as inhibition of calcium-induced contraction of potassium ion-depolarized guinea pig ileum longitudinal smooth muscle at 100 uM; type: functional; parameters: scale not given: the % may be the effect or the level left; procedure, shortened: as §5
[23] = species: Cavia porcellus; assay: Negative inotropic activity in guinea pig left atrium at 1 uM; type: functional, Cardiac atrium; procedure, shortened: as §2
[24] = species: Cavia porcellus; assay: Negative inotropic activity in guinea pig left ventricular papillary muscle at 500 uM; type: functional, Muscle tissue
[25] = species: Cavia porcellus; assay: Negative chronotropic activity in guinea pig right atrium at 10 uM; type: functional, Cardiac atrium; procedure, shortened: as §3
[26] = species: Cavia porcellus; assay: Negative inotropic activity in guinea pig left atrium at 100 uM; type: functional, Cardiac atrium; details: in the assay text read “50 uM” for “100 uM”; procedure, shortened: as §2
[27] = species: Cavia porcellus; assay: Negative inotropic activity in guinea pig left atrium at 10 uM; type: functional, Cardiac atrium; procedure, shortened: as §2
[28] = species: Cavia porcellus; assay: Vasorelaxant activity assessed as inhibition of calcium-induced contraction of potassium ion-depolarized guinea pig aortic strips; type: functional; details: Aorta; procedure, shortened: as §1
[29] = species: Cavia porcellus; assay: Negative inotropic activity in guinea pig left atrium at 5 uM; type: functional, Cardiac atrium; procedure, shortened: as §2

EC50 [3]: 990 nM
SMILES: O=C(c1ccccn1)c1conc1-c1c(Cl)cccc1Cl
Activity [1]: 25%
Activity [2]: 81%
Activity [4]: 21%

EC50 [5]: 10200 nM
EC50 [8]: 14200 nM
IC50 [9]: 34500 nM
EC50 [3]: 313 nM
Ki [14]: 3020 nM
SMILES: O=S(=O)(c1ccc(Cl)cc1)N(C1CCNCC1)C1CC1
Activity [6]: 12%
Activity [7]: 12%
Activity [10]: inactive
Activity [1]: 19%
Activity [2]: 76%
Activity [11]: 13%
Activity [12]: 64%
Activity [13]: 89%
Activity [15]: 78%
EC30 [16]: 480 nM

EC50 [3]: 3910 nM
SMILES: COC(=O)c1ccccc1-n1cccc1C(=O)C(Cl)(Cl)Cl
Activity [17]: 33%
Activity [1]: 20%
Activity [18]: 76%

EC50 [5]: 66 nM
EC50 [8]: 124000 nM
EC50 [3]: 400 nM
SMILES: CC(=O)c1ccccc1N1C(=O)CSCC1=O
Activity [6]: 14%
Activity [7]: 17%
Activity [9]: inactive
Activity [10]: 15%
Activity [19]: 55%
Activity [2]: 61%
Activity [20]: 5%
Activity [21]: 89%
Activity [11]: 6%
Activity [12]: 3%

IC50 [9]: 40000 nM
EC50 [3]: 40 nM
SMILES: CCOC1(c2ccc(Br)cc2)SC=C(C)n2c1noc2=O (stereo unspecified)
Activity [6]: 14%
Activity [7]: 3%
Activity [17]: 5%
Activity [10]: 32%
Activity [1]: 19%
Activity [22]: 3%
Activity [23]: 77%
Activity [11]: 9%
Activity [24]: 2%

EC50 [3]: 1170 nM
SMILES: C=CCN(CC=C)S(=O)(=O)c1ccc(Cl)cc1
Activity [25]: 6%
Activity [26]: 98%
Activity [1]: 42%

EC50 [3]: 1330 nM
IC50 [28]: 25100 nM
SMILES: CSC1=NCCCN1S(=O)(=O)c1ccc(Cl)cc1
Activity [25]: 5%
Activity [1]: 57%
Activity [27]: 92%

EC50 [3]: 900 nM
SMILES: CO/N=C/c1c(Sc2ccccc2C(=O)OC)nc2sccn12
Activity [2]: 63%
Activity [20]: 9%
Activity [12]: 13%

EC50 [3]: 2280 nM
SMILES: Cc1snc(S(=O)(=O)Cc2c(F)cccc2Cl)c1C#N
Activity [1]: 23%
Activity [2]: 80%
Activity [12]: 22%

EC50 [3]: 300 nM
SMILES: CCN(c1ccccc1)S(=O)(=O)c1ccc(Cl)cc1
Activity [1]: 46%
Activity [29]: 90%
Activity [4]: 7%

SMILES: CCO[C@@]1(c2ccc(Br)cc2)SC=C(C)n2c1noc2=O
Activity [1]: 7%
Activity [23]: 47%
Activity [12]: 15%
